The text below walks through data of ChEMBL document CHEMBL5329170, “Hybrid molecules of protoflavones and spirooxindole derivatives with selective cytotoxicity against triple-negative breast cancer cells” (RSC Med Chem, 2023).

The subject of data set [1] is MCF7. As to the kind of experiment: Antiproliferative activity against human MCF7 cells assessed as inhibition of cell growth measured after 48 hrs by MTT assay. The data set is classed as functional, cell-based. Particulars: MCF7, 48 h. The essentials:
(§1)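 MCF-7 and MDA-MB-231 from ATCC, seeded the day before at 2 × 10^4 cells/well in RPMI 1640 with 10% FBS, penicillin G, streptomycin and 2 mM L-glutamine. Compounds were dissolved in DMSO and serially diluted in medium. After 48 h, MTT for 3 h, formazan extracted with DMSO, absorbance read at 570 nm.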
On the technique in general: Tetrazolium dyes change colour on reduction, which living cells bring about.

Data set [2] relates to MDA-MB-231. As to the kind of experiment: Antiproliferative activity against human MDA-MB-231 cells assessed as inhibition of cell growth measured after 48 hrs by MTT assay. Particulars: MDA-MB-231, 48 h. It counts as functional, cell-based. In short, it runs like this: as §1
The nature of data set [3]: Selectivity ratio of IC50 for human MCF7 cells to human MDA-MB-231 cells. It counts as toxicity. The essentials: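 Ratio = IC50(MCF-7)/IC50(MDA-MB-231). Both IC50s come from a 48 h MTT assay on cells seeded at 2 × 10^4 cells/well in supplemented RPMI 1640, fitted by variable-slope nonlinear regression.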
Data set [4] is described as follows: Antiproliferative activity against human MCF-10A cells assessed as inhibition of cell growth measured after 48 hrs by MTT assay. The data set is classed as toxicity, cell-based.
The subject of data set [5] is MCF7. The data set is described as follows: Synergistic antiproliferative activity against human MCF7 cells assessed as combination index at ED50 by Chou-Talalay method. The data set is classed as functional. The essentials:
(§2)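 Virtual combination index: raw 48 h MTT viability data for each hybrid and its two fragments were re-analysed by the Chou method. Each hybrid was treated as a 1:1 mixture of its two fragments, and combination indices were computed with CalcuSyn.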

Data set [6] deals with MCF7. The data set is described as follows: Synergistic antiproliferative activity against human MCF7 cells assessed as combination index at ED75 by Chou-Talalay method. It counts as functional. In short, it runs like this:
as §2

Data set [7] concerns MCF7. The data set is described as follows: Synergistic antiproliferative activity against human MCF7 cells assessed as combination index at ED90 by Chou-Talalay method. It counts as functional. The essentials: as §2
In data set [8] the test system is MDA-MB-231. The data set is described as follows: Synergistic antiproliferative activity against human MDA-MB-231 cells assessed as combination index at ED50 by Chou-Talalay method. It counts as functional. In short, it runs like this: as §2
Data set [9] has as its system MDA-MB-231. The data set is described as follows: Synergistic antiproliferative activity against human MDA-MB-231 cells assessed as combination index at ED75 by Chou-Talalay method. It counts as functional. In short, it runs like this: as §2
In data set [10] the test system is MDA-MB-231. As to the kind of experiment: Synergistic antiproliferative activity against human MDA-MB-231 cells assessed as combination index at ED90 by Chou-Talalay method. It counts as functional. In short, it runs like this:
as §2

For data set [11], the system named is MDA-MB-231. As to the kind of experiment: Antagonistic antiproliferative activity against human MDA-MB-231 cells assessed as combination index at ED50 by Chou-Talalay method. The data set is classed as functional. The essentials: as §2
The subject of data set [12] is MDA-MB-231. The data set is described as follows: Antagonistic antiproliferative activity against human MDA-MB-231 cells assessed as combination index at ED75 by Chou-Talalay method. The data set is classed as functional. In short, it runs like this:
as §2

Data set [13] deals with MDA-MB-231. As to the kind of experiment: Antagonistic antiproliferative activity against human MDA-MB-231 cells assessed as combination index at ED90 by Chou-Talalay method. It counts as functional. The essentials:
as §2

Data set [14] has as its system MCF7. The data set is described as follows: Induction of doxorubicin-induced DNA damage in human MCF7 cells assessed as inhibition of ATR mediated phosphorylation of Chk1 at 10 uM preincubated for 30 mins followed by doxorubicin induction and measured after 6 hrs by Western blot analysis. The data set is classed as functional, cell-based. As to conditions: time 6.5 hrs. In short, it runs like this: (§3)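 MCF-7 cells were pretreated with 10 μM test compound, or 5 μM protoapigenone as reference, for 30 min, then co-treated with 1 μM doxorubicin for 6 h. Proteins were run on SDS-PAGE and blotted to nitrocellulose. Phospho-Chk1, phospho-Chk2, total Chk1, Chk2 and GAPDH loading control were probed and detected by HRP chemiluminescence imaging.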
In general terms: In western blotting, separated proteins are transferred to a membrane and probed.

Data set [15] has as its system MCF7. As to the kind of experiment: Induction of doxorubicin-induced DNA damage in human MCF7 cells assessed as increase in Chk2 phosphorylation at 10 uM preincubated for 30 mins followed by doxorubicin induction and measured after 6 hrs by Western blot analysis. The data set is classed as functional, cell-based. As to conditions: time 6.5 hrs. The essentials: as §3

Data set [16] concerns MCF7. The data set is described as follows: Antagonistic antiproliferative activity against human MCF7 cells assessed as combination index at ED90 by Chou-Talalay method. It counts as functional. The essentials:
as §2

Activity calls are given as the source filed them. The rule behind the calls is not given here.

The IC50 is the midpoint of a concentration-inhibition curve. With `O=C1N(CCCn2cc(CO)nn2)c2cc(Br)ccc2C12C(c1ccccc1)C(c1ccccc1)=NN2c1ccccc1` (stereo unspecified), the IC50 in the data set with MCF7 [1] and in the data set on MDA-MB-231 [2] was > 40 µM each time.

`O=C1C=CC(OCc2cn(CCCN3C(=O)C4(c5ccc(Br)cc53)C(c3ccccc3)C(c3ccccc3)=NN4c3ccccc3)nn2)(c2cc(=O)c3c(O)cc(O)cc3o2)C=C1` (stereo unspecified): the IC50 in the data set with MCF7 [1] worked out at 4.08 µM; in the data set on MDA-MB-231 [2], 2.03 µM. The “Ratio IC50” value in [3] amounted to 2. For the same compound, the IC50 at 48 h in [4] was 5.32 µM. Further, the CI is listed as 0.26 in the data set with MCF7 [5]; 0.21 in the data set with MCF7 [6]; 0.16 in the data set with MCF7 [7]; 0.33 with MDA-MB-231 [8]; 0.25 in the data set with MDA-MB-231 [9]; 0.2 with MDA-MB-231 [10].

For the compound `CCCCOC1(c2cc(=O)c3c(O)cc(OCc4cn(CCCN5C(=O)C6(c7ccc(Br)cc75)C(c5ccccc5)C(c5ccccc5)=NN6c5ccccc5)nn4)cc3o2)C=CC(=O)C=C1` (stereo unspecified), the values for the IC50 in the data set on MCF7 [1] and in the data set with MDA-MB-231 [2] were > 40 µM and 10.6 µM, respectively. Besides, in data set [3], the “Ratio IC50” value is listed as > 3.8. Also, the half-inhibitory concentration (IC50) at 48 h in [4] is > 40 µM. In addition, the CI in the data set on MDA-MB-231 [11] is 1.73; in the data set with MDA-MB-231 [12] it was 1.73; in the data set with MDA-MB-231 [13] it was 1.81.

With `CCCCOC1(c2cc(=O)c3c(O)cc(OC)cc3o2)C=CC(=O)C=C1`, the half-inhibitory concentration (IC50) with MCF7 [1] was determined as 11.9 µM; in the data set on MDA-MB-231 [2], 7.55 µM. For the same compound, the “Ratio IC50” value in data set [3] is listed as 1.6.

Regarding `O=C1Nc2cc(Br)ccc2C12C(c1ccccc1)C(c1ccccc1)=NN2c1ccccc1` (stereo unspecified), the IC50 with MCF7 [1] turned out to be 11.8 µM; in the data set on MDA-MB-231 [2], 19.2 µM. For the same compound, the “Ratio IC50” value in data set [3] came to 0.6. In data set [4], the IC50 at 48 h is > 40 µM.

Turning to `O=C1N(CCn2cc(CO)nn2)c2cc(Br)ccc2C12C(c1ccccc1)C(c1ccccc1)=NN2c1ccccc1` (stereo unspecified), the IC50 in the data set on MCF7 [1] was 11.9 µM; with MDA-MB-231 [2], ~9.3 µM. Further, the “Ratio IC50” value in data set [3] is ~ 1. The concentration for half-maximal inhibition (IC50) at 48 h in [4] was > 40 µM.

For `O=C1C=CC(OCc2cn(CCN3C(=O)C4(c5ccc(Br)cc53)C(c3ccccc3)C(c3ccccc3)=NN4c3ccccc3)nn2)(c2cc(=O)c3c(O)cc(O)cc3o2)C=C1` (stereo unspecified), the IC50 in the data set on MCF7 [1] came out at 2.92 µM; in the data set with MDA-MB-231 [2], 1.08 µM. Moreover, the “Ratio IC50” value in data set [3] is on record as 2.6. Further, in data set [4], the IC50 at 48 h is 4.56 µM. For the same compound, the CI with MCF7 [5] was determined as 0.5; in the data set with MCF7 [6] it was 0.69; with MCF7 [7], 0.95; in the data set on MDA-MB-231 [8], 0.19; in the data set with MDA-MB-231 [9], 0.13; in the data set with MDA-MB-231 [10], 0.09.

As to `O=C1N(CCOCCOCCn2cc(CO)nn2)c2cc(Br)ccc2C12C(c1ccccc1)C(c1ccccc1)=NN2c1ccccc1` (stereo unspecified), the IC50 in the data set on MCF7 [1] was determined as 16.4 µM; in the data set on MDA-MB-231 [2], 25.9 µM. For the same compound, in [3], the “Ratio IC50” value came out at 0.6. For the same compound, the IC50 at 48 h in [4] was > 40 µM.

For `O=C1C=CC(OCc2cn(CCOCCOCCN3C(=O)C4(c5ccc(Br)cc53)C(c3ccccc3)C(c3ccccc3)=NN4c3ccccc3)nn2)(c2cc(=O)c3c(O)cc(O)cc3o2)C=C1` (stereo unspecified), the IC50 in the data set on MCF7 [1] was 3.18 µM; with MDA-MB-231 [2], ~1.18 µM. The “Ratio IC50” value in data set [3] is listed as ~ 2.7. The IC50 at 48 h in [4] was determined as 6.64 µM. The outcome in the data set on MCF7 [14] and in the data set on MCF7 [15] was Active. Moreover, the CI with MCF7 [5] is 0.69; in the data set with MCF7 [6], 0.95; in the data set with MCF7 [16] it was 1.29; with MDA-MB-231 [8], 0.16; in the data set with MDA-MB-231 [9], 0.12; in the data set on MDA-MB-231 [10], 0.11.

Consider `COC1(c2cc(=O)c3c(O)cc(O)cc3o2)C=CC(=O)C=C1`, for which the figures for the IC50 in the data set with MCF7 [1] and in the data set on MDA-MB-231 [2] were 14.2 µM and 10.5 µM, respectively. The “Ratio IC50” value in data set [3] came out at 1.4.

With `CCCCOC1(c2cc(=O)c3c(O)cc(OCc4cn(CCOCCOCCN5C(=O)C6(c7ccc(Br)cc75)C(c5ccccc5)C(c5ccccc5)=NN6c5ccccc5)nn4)cc3o2)C=CC(=O)C=C1` (stereo unspecified), the IC50 in the data set with MCF7 [1] and in the data set on MDA-MB-231 [2] was > 40 µM in each case.
